In this test the target is Oxysterols receptor LXR-beta (Homo sapiens) (UniProt P55055). Description: dose-dependent LXR ligand-binding domain activation – cell-based, luminescence, powder sample, selectivity assay for RORA inverse agonist project, dose response (AID 463150). Conditions: HEK293T GAL4-LXR LBD luciferase reporter, 18-24 h. A digest of the protocol: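 Material: HEK293T with GAL4-LXR LBD fusion and UAS luciferase reporter / Doses: 10-point series from nominal 10 µM / Schedule: 20 h compound exposure after 24 h transfection / Measured by: luciferase reporter luminescence / Read-out: EC50 from four-parameter sigmoidal fit with adjustable baseline of percent activation / Benchmarks: DMSO-treated cells as normalization reference for luminescence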
Chain of Oxysterols receptor LXR-beta (Homo sapiens) (P55055 whole entry, looked up, the tested form may be a part): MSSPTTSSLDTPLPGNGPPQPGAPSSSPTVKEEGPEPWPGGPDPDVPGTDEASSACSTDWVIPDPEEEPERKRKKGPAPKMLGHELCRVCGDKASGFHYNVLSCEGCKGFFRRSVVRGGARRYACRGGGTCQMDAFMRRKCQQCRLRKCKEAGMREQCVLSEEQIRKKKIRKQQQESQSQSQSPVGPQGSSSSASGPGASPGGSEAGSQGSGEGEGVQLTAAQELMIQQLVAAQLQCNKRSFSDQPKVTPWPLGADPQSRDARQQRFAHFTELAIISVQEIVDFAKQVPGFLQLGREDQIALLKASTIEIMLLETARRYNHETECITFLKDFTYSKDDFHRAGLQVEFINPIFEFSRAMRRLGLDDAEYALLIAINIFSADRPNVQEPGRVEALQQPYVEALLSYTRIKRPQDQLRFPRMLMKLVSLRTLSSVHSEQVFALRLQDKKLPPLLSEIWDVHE

Structures are written as SMILES. Active and inactive are the calls of the source.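 How the source made its calls: active means LXR activation with EC50, the half-maximal effective concentration, of 10 µM or lower; inactive means the rest.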

Consider `O=S(=O)(Nc1ccc(C(O)(C(F)(F)F)C(F)(F)F)cc1)c1cccs1`, for which the EC50 was > 10 µM (inactive).

The values above are taken from PubChem BioAssay AID463150 (The Scripps Research Institute Molecular Screening Center, 2010).
